For data set [1], the species on record is Homo sapiens. Put plainly: Inhibition of IL1-beta induced nitrite production in human articular chondrocytes at 100 ug/ml after 120 hrs. Format: functional, cell-based.
Data set [2] can be described thus: Inhibition of IL1-beta induced PGE2 production in human articular chondrocytes at 100 ug/ml. Format: functional. Summed up: (§1)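 Human articular chondrocytes came from cartilage taken at femoral neck fracture surgery and were isolated by enzymatic digestion. After 24 h in culture they were exposed to compound (10, 50, 100 µg/mL) with IL-1β (10 ng/mL). Supernatant was collected at 120 h and PGE2 was quantified by enzyme immunoassay (detection limit 1 pg/mL). Values are means with SEM.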

Data set [3] is filed under the species Homo sapiens. Put plainly: Inhibition of IL1-beta induced glycosaminoglycans depletion in human articular chondrocytes 10 ug/ml to 100 ug/ml. Format: functional, cell-based. Put shortly:
(§2)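 Cartilage from femoral neck fracture patients was digested enzymatically to give chondrocytes. After 24 h the cells received compound at 10, 50 and 100 µg/mL together with IL-1β at 10 ng/mL. Total GAGs released into the medium were measured at 120 h and expressed as µg/mL, mean with SEM.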

The species entered for data set [4] is Homo sapiens. The data set can be described thus: Inhibition of IL1-beta induced nitrite production in human articular chondrocytes at 10 ug/ml after 120 hrs. The class given is functional, cell-based.
The species entered for data set [5] is Homo sapiens. The data set can be described thus: Inhibition of IL1-beta induced nitrite production in human articular chondrocytes at 50 ug/ml after 120 hrs. Format: functional, cell-based.
Data set [6] can be described thus: Toxicity in human articular chondrocytes assessed as reduction of tetrazolium salt metabolism after 120 hrs by MTT assay. Format: cell-based. Put shortly:
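Enzymatically isolated human articular chondrocytes were treated with compound (10, 50, 100 µg/mL) plus IL-1β (10 ng/mL). Viability was measured at 120 h by MTT cleavage by mitochondrial dehydrogenases and read as absorbance, mean with SEM.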
(In general: Tetrazolium dyes change colour on reduction, which living cells bring about.)

The species named for data set [7] is Homo sapiens. Put plainly: Inhibition of IL1-beta induced PGE2 production in human articular chondrocytes at 10 ug/ml to 100 ug/ml. The class given is functional, cell-based. Put shortly:
as §1

The nature of data set [8]: Inhibition of IL1-beta induced MMP3 secretion in human articular chondrocytes at 100 ug/ml. Format: functional. Put shortly:
(§3)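 Chondrocytes were isolated from human articular cartilage taken at femoral neck fracture surgery, by sequential hyaluronidase, pronase and collagenase digestion, then cultured. After 24 h they were treated with test compound (10, 50 and 100 µg/mL) plus IL-1β (10 ng/mL). Supernatants were collected at 120 h and MMP-3 was measured by ELISA (detection limit 1 ng/mL). Values are means with SEM.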

Data set [9] is filed under the species Homo sapiens. Put plainly: Inhibition of IL1-beta induced MMP3 secretion in human articular chondrocytes at 10 ug/ml to 100 ug/ml. The class given is functional, cell-based. Summed up: as §3
The nature of data set [10]: Inhibition of IL1-beta induced glycosaminoglycans depletion in human articular chondrocytes at 100 ug/ml. The class given is functional. Put shortly:
as §2

Structures are written as SMILES. Activity calls are given as the source filed them. No cut-off for these calls is given here.

With `CS(=O)(=O)c1ccc(/C=C2\S/C(=N\c3ccccc3)N(CCCO)C2=O)cc1`, the result in the data set filed under Homo sapiens [1], in the data set filed under Homo sapiens [3], in the data set filed under Homo sapiens [4] and in the data set filed under Homo sapiens [5] was Active. The Activity is 53.22 ng/mL in data set [2] and “Non-toxic” in data set [6].
`COc1cccc(/C=C2\S/C(=N\c3ccccc3)N(CCO)C2=O)c1`: the outcome in the data set filed under Homo sapiens [1], in the data set listed under Homo sapiens [3], in the data set listed under Homo sapiens [4], in the data set filed under Homo sapiens [7] and in the data set filed under Homo sapiens [5] was Active. Besides, the Activity entry in data set [6] was “Non-toxic”.
With `CS(=O)(=O)c1ccc(/C=C2\S/C(=N\c3ccccc3)N(CCO)C2=O)cc1`, the result in the data set listed under Homo sapiens [1], in the data set listed under Homo sapiens [3], in the data set listed under Homo sapiens [4], in the data set filed under Homo sapiens [7] and in the data set filed under Homo sapiens [5] was Active. In data set [6], the Activity result is on record as “Non-toxic”.
With `COc1ccc2c(c1)c(CC(=O)O)c(C)n2C(=O)c1ccc(Cl)cc1` [INDOMETHACIN], the Activity in [8] was 62.64 ng/mL.
On to `COc1ccc(/C=C2\S/C(=N\c3ccccc3)N(CCO)C2=O)cc1`, for which the outcome in the data set filed under Homo sapiens [1], in the data set listed under Homo sapiens [3], in the data set filed under Homo sapiens [4], in the data set listed under Homo sapiens [7] and in the data set filed under Homo sapiens [5] was Active. The Activity entry in [6] was “Non-toxic”.
As for `CSc1ccc(/C=C2\S/C(=N\c3ccccc3)N(CCCO)C2=O)cc1`, the result in the data set filed under Homo sapiens [1], in the data set filed under Homo sapiens [3], in the data set listed under Homo sapiens [4], in the data set listed under Homo sapiens [7] and in the data set listed under Homo sapiens [5] was Active. Also, the Activity result in data set [6] is given as “Non-toxic”.
As for `CCCN1C(=O)/C(=C/c2cccc(OC)c2)S/C1=N\c1ccccc1`, the result in the data set listed under Homo sapiens [1], in the data set filed under Homo sapiens [4], in the data set filed under Homo sapiens [7] and in the data set filed under Homo sapiens [5] was Active.
For the molecule `O=C1/C(=C/c2ccc(Cl)cc2)S/C(=N\c2ccccc2)N1CCCO`, the result in the data set listed under Homo sapiens [1], in the data set listed under Homo sapiens [3], in the data set listed under Homo sapiens [4], in the data set listed under Homo sapiens [7] and in the data set listed under Homo sapiens [5] was Active. Also, in data set [6], the Activity result was “Non-toxic”.
On to `COc1ccc(/C=C2\S/C(=N\c3ccccc3)N(CCCO)C2=O)cc1`, for which the outcome in the data set listed under Homo sapiens [1], in the data set filed under Homo sapiens [9], in the data set listed under Homo sapiens [3], in the data set listed under Homo sapiens [4], in the data set filed under Homo sapiens [7] and in the data set filed under Homo sapiens [5] was Active. The Activity result in data set [6] is listed as “Non-toxic”.
On to `CSc1ccc(/C=C2\S/C(=N\c3ccccc3)N(CCO)C2=O)cc1`, for which the Activity in data set [10] was 339000 ng/mL; in data set [6], “Non-toxic”. In addition, the result in the data set filed under Homo sapiens [1], in the data set listed under Homo sapiens [4], in the data set listed under Homo sapiens [7] and in the data set filed under Homo sapiens [5] was Active.
For `O=C1/C(=C/c2ccc(Cl)cc2)S/C(=N\c2ccccc2)N1CCO`, the outcome in the data set filed under Homo sapiens [1], in the data set listed under Homo sapiens [3], in the data set filed under Homo sapiens [4], in the data set filed under Homo sapiens [7] and in the data set filed under Homo sapiens [5] was Active. Further, the Activity entry in data set [6] is “Non-toxic”.
With `COc1cccc(/C=C2\S/C(=N\c3ccccc3)N(CCCO)C2=O)c1`, the outcome in the data set filed under Homo sapiens [1], in the data set filed under Homo sapiens [3], in the data set listed under Homo sapiens [4], in the data set filed under Homo sapiens [7] and in the data set listed under Homo sapiens [5] was Active. For the same molecule, in [6], the Activity entry was “Non-toxic”.

Values taken from ChEMBL document CHEMBL1137539, “Synthesis and in vitro evaluation of 5-arylidene-3-hydroxyalkyl-2-phenylimino-4-thiazolidinones with antidegenerative activity on human chondrocyte cultures” (Bioorg Med Chem, 2007).
